Tests used:
[1] = tested on: diaphragm muscle of MCT-treated C57BL/6 mice; assay: In vitro contractile function of diaphragm muscle bundles from treated mice; type: in vivo; conditions: MCT 600 mg/kg weekly, 6 weeks, vs sham
Outline: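 C57BL/6 mice (8 weeks) got MCT or saline s.c.; compound was given at 0.1% w/w in chow from 1 week before MCT. Diaphragm bundles at optimal length in buffer pH ~7.4 (95% O2–5% CO2, ~22°C) were equilibrated 15 min, then force–frequency tested (1–300 Hz) plus isotonic loads. Specific force N/cm2 (density 1.06), velocity Lo/s, power = velocity × force; n = 16/group.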

[2] = tested on: C57BL/6 mice with MCT-induced cardiac cachexia; type: in vivo; conditions: MCT 600 mg/kg weekly, 6 weeks
[3] = tested on: MuRF1 mRNA expression in C2C12 myotubes; assay: MuRF1 mRNA expression in dexamethasone-treated myotubes; type: cell-based, Murine; conditions: DEX 10 μmol/L, 24 h
Outline: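 Differentiated C2C12 myotubes (2% horse serum) were pre-treated for 2 h with test compound (0.1–10 μmol/L, DMSO) or DMSO alone before dexamethasone. Total RNA was reverse-transcribed with random hexamers. Quantitative RT-PCR used a LightCycler with FRET detection. MuRF1 was normalised to hypoxanthine phosphoribosyltransferase mRNA (60°C annealing). Mean ± SEM; one-way ANOVA, Bonferroni.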

SMILES	effect on isometric forces [1]	reduction of peak power [1]	reduction of peak shortening velocity [1]	body weight loss ([2]; normal chow (sham gained 7.9 ± 0.8%))	lower TA fibre CSA ([2]; vs sham)	reduction in TA muscle weight ([2]; vs sham)	increase in MuRF1 mRNA expression relative to untreated cells [3]
C[C@H]1C(=O)O[C@@H]2CCN3CC=C(COC(=O)[C@](C)(O)[C@]1(C)O)[C@H]23 [MCT, monocrotaline]	no significant effects	~ 20%	~ 20%	0.7 ± 0.6%	~ 20%	~ 10%	–
C[C@@H]1C[C@H]2[C@@H]3CCC4=CC(=O)C=C[C@]4(C)[C@@]3(F)[C@@H](O)C[C@]2(C)[C@@]1(O)C(=O)CO [Dexamethasone, dexamethasone]	–	–	–	–	–	–	approximately 2 fold

Source: article PMC5700443 (Journal of Cachexia, Sarcopenia and Muscle, 2017)
